Measured values from ChEMBL document CHEMBL2321740, “Arylazanylpyrazolone derivatives as inhibitors of mutant superoxide dismutase 1 dependent protein aggregation for the treatment of amyotrophic lateral sclerosis” (J Med Chem, 2013).
The source made the active and inactive calls. No cut-off for these calls is given here.

Tests used:
[1] = Inhibition of SOD1 mutant (unknown origin); parameters: species or system Homo sapiens
Liver [2] = assay: (§1) Half life in mouse liver microsomes in presence of NADPH; format: ADME, Microsome; conditions: microsomes
Caco-2 [3] = assay: Apparent permeability of the compound from basolateral to apical side in human Caco2 cells; format: ADME, cell-based
Liver [4] = assay: Half life in mouse liver microsomes in absence of NADPH; format: ADME, Microsome
Liver microsomes [5] = assay: Half life in human liver microsomes in absence of NADPH; format: ADME, Microsome
Liver microsomes [6] = assay: Half life in human liver microsomes in presence of NADPH; format: ADME, Microsome
[7] = Aqueous solubility of the compound; format: physicochemical; conditions: buffer
Caco-2 [8] = assay: Efflux ratio of permeability from basolateral to apical side over apical to basolateral side in human Caco2 cells; format: ADME, cell-based
Caco-2 [9] = assay: Apparent permeability of the compound from apical to basolateral side in human Caco2 cells; format: ADME, cell-based
[10] = Inhibition of SOD1 mutant -induced cytotoxicity in assessed as recovery of neuronal activity at 10 uM after 24 hrs by fluorescence assay in presence of proteosome inhibitor MG132 relative to control; parameters: scale not given: the % may be the effect or the level left
[11] = Inhibition of SOD1 mutant -induced cytotoxicity in cortical neurons after 24 hrs by fluorescence assay in presence of proteosome inhibitor MG132
PC-12 = assay: Inhibition of SOD1 mutant -induced cytotoxicity in rat PC12 cells after 24 hrs by fluorescence assay in presence of proteosome inhibitor MG132; format: cell-based
In short: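 PC12 cells expressing G93A SOD1 seeded at 15000 cells/well, held 24 h, then given compound in 12-point dose-response, top concentration 32 μM, halved at each step. After 24 h with compound, MG132 added (final 100 nM). Viability read 48 h later: cells washed twice with PBS, Calcein-AM 1 μM final for 20 min at room temperature, fluorescence intensity measured.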

[12] = as §1; format: ADME, Microsome; conditions: liver microsomes

| EC50 [1] [nM] | SMILES | further results |
| --- | --- | --- |
| 310 | CN(Cc1cc(=O)[nH][nH]1)c1cccc2ccccc12 | – |
| 490 | CN(Cc1cc(=O)n(Cc2ccccc2)[nH]1)c1cc(Cl)cc(Cl)c1 | – |
| 1190 | CN(CCc1cc(=O)[nH][nH]1)c1cc(Cl)cc(Cl)c1 | – |
| > 32000 | CN1N=C(CN(C)c2cc(Cl)cc(Cl)c2)C(C)(C)C1=O | – |
| 1270 | CN(Cc1cc(=O)[nH][nH]1)c1ccc(C#N)cc1 | – |
| 800 | O=c1cc(CN2CCCc3ccccc32)[nH][nH]1 | – |
| 610 | CC(C)N(Cc1cc(=O)[nH][nH]1)c1cc(Cl)cc(Cl)c1 | – |
| 750 | CN(Cc1cc(=O)[nH][nH]1)c1cccc(Br)c1 | – |
| 570 | CN(Cc1cc(=O)[nH][nH]1)c1cc(Cl)cc(Cl)c1 | t1/2 (Liver [2]): 0.417 h; Papp (Caco-2 [3]): 7.6 ×10⁻⁶ cm/s; t1/2 (Liver [4]): > 3 h; t1/2 (Liver microsomes [5]): > 3 h; t1/2 (Liver microsomes [6]): > 3 h; solubility [7]: >= 150 uM; Ratio (Caco-2 [8]): 3.5; Papp (Caco-2 [9]): 2.2 ×10⁻⁶ cm/s; Activity [10]: 100% |
| > 32000 | Cc1c(CN(C)c2cc(Cl)cc(Cl)c2)n(C)n(C)c1=O | – |
| 810 | COc1cccc(N(C)Cc2cc(=O)[nH][nH]2)c1 | – |
| 650 | O=c1[nH][nH]c2c1CCN(c1cc(Cl)cc(Cl)c1)C2 | – |
| 290 | CN(Cc1cc(=O)[nH][nH]1)c1ccc(Cl)cc1Cl | – |
| 670 | Cn1[nH]c(COc2cc(Cl)cc(Cl)c2)cc1=O | – |
| 1200 | CN(Cc1cc(=O)[nH][nH]1)c1ccccc1Br | – |
| 710 | CN(Cc1cc(=O)[nH][nH]1)c1ccc(Br)cc1 | – |
| 690 | O=c1cc(CN(Cc2ccccc2)c2cc(Cl)cc(Cl)c2)[nH][nH]1 | – |
| 1450 | O=c1[nH][nH]c2c1CN(c1cc(Cl)cc(Cl)c1)CC2 | Activity [11]: inactive; Activity (PC-12): Active |

| EC50 [1] [nM] | SMILES | further results |
| --- | --- | --- |
| 420 | CN(Cc1cc(=O)[nH][nH]1)c1ccc(Cl)c(Cl)c1 | – |
| 350 | CCN(Cc1cc(=O)[nH][nH]1)c1cc(Cl)cc(Cl)c1 | – |
| 750 | CN(Cc1cc(=O)n(C)[nH]1)c1cc(Cl)cc(Cl)c1 | – |
| 530 | O=c1cc(CN(c2cc(Cl)cc(Cl)c2)C2CC2)[nH][nH]1 | – |
| 1400 | CN(Cc1cc(=O)[nH][nH]1)c1ccc(F)cc1 | – |
| 1310 | O=c1cc(CN(c2ccccc2)c2cc(Cl)cc(Cl)c2)[nH][nH]1 | – |
| 1060 | O=c1cc(CN2CCc3ccccc32)[nH][nH]1 | – |
| 830 | CN(Cc1cc(=O)[nH][nH]1)c1ccc2ccccc2c1 | – |
| > 32000 | CN(Cc1cc(=O)n(C)n1C)c1cc(Cl)cc(Cl)c1 | – |
| 780 | O=c1cc(CNc2cc(Cl)cc(Cl)c2)[nH][nH]1 | t1/2 (Liver [2]): 0.5 h; Papp (Caco-2 [3]): 28.1 ×10⁻⁶ cm/s; t1/2 (Liver [4]): 1.67 h; t1/2 (Liver microsomes [5]): > 3 h; t1/2 (Liver microsomes [6]): 1.58 h; solubility [7]: >= 150 uM; Ratio (Caco-2 [8]): 47.1; Papp (Caco-2 [9]): 0.6 ×10⁻⁶ cm/s |
| 1270 | CC(C)(C)N(Cc1cc(=O)[nH][nH]1)c1cc(Cl)cc(Cl)c1 | – |
| > 32000 | CN(Cc1cc(=O)[nH]n1C)c1cc(Cl)cc(Cl)c1 | – |
| 1020 | C#CCN(Cc1cc(=O)[nH][nH]1)c1cc(Cl)cc(Cl)c1 | – |
| 1450 | CN(CCCc1cc(=O)[nH][nH]1)c1cc(Cl)cc(Cl)c1 | Activity [11]: inactive; Activity (PC-12): Active |
| 830 | CN(Cc1cc(=O)[nH][nH]1)c1ccc(Cl)cc1 | – |
| 750 | CN(Cc1cc(=O)[nH][nH]1)c1ccccc1 | – |
| 400 | O=c1cc(COc2cc(Cl)cc(Cl)c2)[nH][nH]1 | half-life [12]: 0.6 h; t1/2 (Liver [4]): 1.85 h; t1/2 (Liver microsomes [5]): 2.88 h |
